DDE Tn7 FP inh – DD(E)-Tn7 binding inhibition, primary FP screen; P02675; FP displacement of FITC-Tn7 peptide from fibrin DD(E); 0% = median of compound wells per plate; inhibition, % at 8.3 µM; hit rate 0.13% among 370,000;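 active = inhibition above the mean of compounds falling within the control limits plus 3 SD of them, cut at about 14% in these data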
Target sequence (P02675 whole entry, looked up): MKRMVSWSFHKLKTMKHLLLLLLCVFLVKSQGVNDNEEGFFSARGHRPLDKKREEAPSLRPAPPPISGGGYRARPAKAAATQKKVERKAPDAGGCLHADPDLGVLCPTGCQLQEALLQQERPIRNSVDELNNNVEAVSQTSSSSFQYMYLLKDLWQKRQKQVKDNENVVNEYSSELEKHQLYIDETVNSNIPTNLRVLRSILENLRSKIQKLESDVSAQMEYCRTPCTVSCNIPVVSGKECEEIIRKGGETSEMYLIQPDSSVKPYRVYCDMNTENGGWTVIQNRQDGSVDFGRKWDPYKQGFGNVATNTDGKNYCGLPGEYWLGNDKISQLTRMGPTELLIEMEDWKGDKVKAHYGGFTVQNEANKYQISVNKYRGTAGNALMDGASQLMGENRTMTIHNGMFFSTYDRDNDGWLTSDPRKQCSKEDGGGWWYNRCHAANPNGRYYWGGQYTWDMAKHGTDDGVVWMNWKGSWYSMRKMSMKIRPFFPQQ
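Assay system: Fibrin-DD(E) protein isolated from polymerized human fibrin clots; read-out basis: percent inhibition; medium: Tris/NaCl/CaCl2 buffer, pH 7.8; signal: FP measurement; incubation: 10 min plus 3 h, room temperature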
PLCg1 inh – PLC-gamma1 (human) inhibition, primary screen. hit rate 0.84% among 370,000. purified PLC-gamma1, fluorogenic substrate, fluorescence. P19174. inhibition, % at 12.2 µM
PLC-beta3 inh – PLC-beta3 (human) inhibition, primary screen; Q01970; Purified PLC-beta3, fluorogenic substrate, fluorescence; hit rate 0.18% among 370,000; inhibition, % at 12.2 µM; in the data active = inhibition above about 11%
DDE Tn6 FP inh – DD(E)-Tn6 binding inhibition, primary FP screen. P02675. Fibrin DD(E) TRITC-Tn6 fluorescence polarization displacement. inhibition, % at 8.3 µM. hit rate 0.21% among 370,000;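 active = inhibition above a per-campaign cutoff: mean of compounds within control limits plus 3 SD, cut at about 15% in these data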
DNA FID counter – counter-screen for HCV NS3 helicase inhibitors: DNA intercalator displacement; DNA fluorescent intercalator displacement, fluorescence; inhibition, % at 7.9 µM; hit rate 0.17% among 290,000; AID 1845; in the data active = inhibition above about 37%;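 note: higher means more ethidium bromide displaced from hairpin DNA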
DDE Tn7 confirm – confirmation of inhibitors of Tn7 binding to human fibrin DD(E). shares compounds with DDE Tn7 FP inh. hit rate 5% among 460. FP displacement of TRITC-Tn7 peptide from DD(E); 0% set at plate's compound-well median. inhibition, % at 8.3 µM;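 active = inhibition above the campaign cutoff, the mean of compounds within control limits plus 3 SD, cut at about 14% in these data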;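 note: displacers lower polarization since freed probe rises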
DDE Tn7 FP ctr – counter-screen for inhibitors of Tn7 peptide binding to fibrin DD(E) | inhibition, % at 8.3 µM | hit rate 3% among 460 | shares compounds with DDE Tn7 FP inh | TRITC-Tn7 probe displacement, fluorescence polarization;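 active = inhibition above the cutoff, the mean of compounds lying between the control bounds plus 3 SD of those compounds, cut at about 17% in these data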
Tn6 DDE ctr – counter-screen for inhibitors of Tn6 peptide binding to fibrin DD(E) | shares compounds with DDE Tn6 FP inh | TRITC-Tn6 fluorescence polarization displacement; 0% = median of compound wells, not DMSO | inhibition, % at 8.3 µM | hit rate 2% among 680;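 active = inhibition above the mean of test compounds lying between the control limits plus 3 SD of those, cut at about 14% in these data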
Tn6 DDE conf – confirmation of inhibitors of Tn6 binding to human fibrin DD(E); shares compounds with DDE Tn6 FP inh; FP displacement of TRITC-Tn6 peptide from DD(E); 0% = per-plate median of test wells; inhibition, % at 8.3 µM; hit rate 10% among 680;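 active = inhibition above the mean of compounds lying within the control limits plus 3 SD, cut at about 16% in these data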
PLCg1 ctr – inhibits human PLC-gamma1 in PLC-beta3 counter-screen; shares compounds with PLCg1 inh; purified PLC-gamma1, fluorogenic substrate, fluorescence; inhibition, % at 12.3 µM; hit rate 3.1% among 3,300; AID 743258
PLCbeta3 conf – human PLC-beta3 inhibition, confirmation; purified PLC-beta3, fluorogenic substrate fluorescence; inhibition, % at 12.3 µM; shares compounds with PLCg1 inh; hit rate 1% among 3,300; in the data active = inhibition above about 11%
Large screens that a line does not name were inactive (follow-up assays come after a bar, where shown). In the library only some 1.4% were active in any assay of this set; here they are far more common. Cut-off read from the data, not from the text of the source, unless noted: active = inhibition above about 9.5%; inactive = the rest.

CCOC(=O)Nc1ccc(C)cc1NC(=O)OCC	none
Cc1cc2c(NC(=O)Nc3ccc(C(F)(F)F)cc3)cccc2nn1	DDE Tn6 FP inh 108 | Tn6 DDE ctr inactive | Tn6 DDE conf inactive
CC(=O)N1CCCN(C(=O)c2ccc3nc(Cc4cccc(Cl)c4)oc3c2)CC1	none
CC(=O)N1N=C(c2ccncc2)OC12CCCCCC2	DDE Tn6 FP inh 16 | Tn6 DDE ctr inactive | Tn6 DDE conf inactive
Nc1cc([N+](=O)[O-])ccc1O	none
O=C(Cn1c(=O)oc2ccccc21)Nc1nnc(N2CCCCCC2)s1	none
COc1cc(C(C)=O)ccc1OCC(O)CN(CCO)Cc1ccccc1 (configuration not stated)	none
CCN(c1ccccc1)S(=O)(=O)c1cc(C(=O)NCC(c2ccc(OC)cc2)N(C)C)ccc1C (configuration not stated)	DDE Tn6 FP inh 17 (no result: DNA FID counter) | Tn6 DDE ctr inactive | Tn6 DDE conf inactive
CC(C)Cc1n[nH]c(=O)c2c1nnn2Cc1ccccc1F	none
CCCc1c(C)c2cc(C)ccc2[nH]c1=O	DDE Tn6 FP inh 18 | Tn6 DDE ctr inactive | Tn6 DDE conf inactive
COc1ccccc1CNC(=O)CNC(=O)Cn1cnc2ccccc2c1=O	none
CCOC(=O)c1cnc2c(CC)cccc2c1NCCN1CCOCC1	none
COC(=O)c1c[nH]c(=O)c2ccccc12	DDE Tn6 FP inh 16 | Tn6 DDE ctr inactive | Tn6 DDE conf inactive
Cc1cc(N/N=C/c2ccco2)c2ccccc2n1	DDE Tn6 FP inh 17 | Tn6 DDE ctr inactive | Tn6 DDE conf inactive
O=C(c1ccc(Cl)cc1)c1cnc(-c2ccccc2)s1	none
CCC(OC(=O)c1ccco1)C(=O)NCc1ccco1 (configuration not stated)	none
Cc1cc(C)c2ccc(N)nc2c1O	DDE Tn6 FP inh 29 | Tn6 DDE ctr inactive | Tn6 DDE conf inactive
O=C(c1cccs1)N1CCN(Cc2ccccc2)CC1	none
COC(=O)CCC(=O)Nc1ccc(Cl)c(Cl)c1	none
O=c1oc2ccccc2cc1C1=Nn2c(nnc2-c2cccnc2)SC1	DDE Tn6 FP inh 15 | Tn6 DDE ctr inactive | Tn6 DDE conf inactive
CCn1c(SCC(=O)c2cc(C)n(C)c2C)nnc1-c1ccccc1	none
COc1cccc(OC)c1C(=O)NC(=S)Nc1cc(-c2nc3ccccc3[nH]2)ccc1Cl	DDE Tn6 FP inh 55 | Tn6 DDE ctr inactive | Tn6 DDE conf inactive
CCCNC(=O)Nc1ccsc1C(=O)OC	DDE Tn6 FP inh 15 | Tn6 DDE ctr inactive | Tn6 DDE conf inactive
O=C1c2ccccc2-c2onc3ccc(N4CCCC4)c1c23	DDE Tn7 FP inh 32, DDE Tn6 FP inh 100, DNA FID counter 47 | DDE Tn7 confirm inactive | DDE Tn7 FP ctr 93 | Tn6 DDE ctr inactive | Tn6 DDE conf 93
CC1(C)CC(=O)C(C=Nc2ccc(C(=O)c3ccccc3)cc2N=CC2=C(O)CC(C)(C)CC2=O)=C(O)C1	DDE Tn7 FP inh 14, DDE Tn6 FP inh 19 | DDE Tn7 confirm inactive | DDE Tn7 FP ctr inactive | Tn6 DDE ctr inactive | Tn6 DDE conf inactive
COc1ccc(OC)c(S(=O)(=O)Nc2ccc(CC(=O)O)cc2)c1	DDE Tn7 FP inh 17 | DDE Tn7 confirm inactive | DDE Tn7 FP ctr inactive
COc1ccc2ccccc2c1C(O)c1nccn1C (configuration not stated)	DDE Tn7 FP inh 33, DDE Tn6 FP inh 17, DNA FID counter 45 | DDE Tn7 confirm 17 | DDE Tn7 FP ctr inactive | Tn6 DDE ctr 17 | Tn6 DDE conf inactive
Cc1nc2ccccc2n1-c1nc(-c2ccco2)cc(C(F)(F)F)n1	DDE Tn6 FP inh 18 | Tn6 DDE ctr inactive | Tn6 DDE conf inactive
CN(C)S(=O)(=O)c1ccc(C(=O)NCC(c2cccs2)N2CCOCC2)cc1 (configuration not stated)	none (no result: DNA FID counter)
CCNc1ccc2noc3c2c1C(=O)c1ccccc1-3	DDE Tn7 FP inh 17, DDE Tn6 FP inh active | DDE Tn7 confirm 53 | DDE Tn7 FP ctr 93 | Tn6 DDE ctr 53 | Tn6 DDE conf 93
Cn1ncc(C#N)c1NC(=O)C1CC(c2c(F)cccc2Cl)=NO1 (configuration not stated)	none
Cc1ccc(Cl)cc1NC(=O)COC(=O)Cn1cnc2c1c(=O)n(C)c(=O)n2C	DDE Tn6 FP inh 17 | Tn6 DDE ctr inactive | Tn6 DDE conf inactive
COc1cc(OC)c(OC)cc1CNC1CCCCCC1	none
CSc1ccc(C2c3[nH]c4ccccc4c3CCN2C(=O)c2cc(C)n(C)n2)cc1 (configuration not stated)	none (no result: DDE Tn7 FP inh, PLCg1 inh, PLC-beta3 inh, DDE Tn6 FP inh)
CCc1nnc(NC(=O)CSc2ncnc3scc(-c4ccc(C)cc4)c23)s1	none
N/C(=N\OC(=O)c1ccc2c(c1)OCO2)c1ccncc1	DDE Tn7 FP inh 15, PLCg1 inh 13 | DDE Tn7 confirm inactive | DDE Tn7 FP ctr inactive | PLCg1 ctr inactive | PLCbeta3 conf inactive
CCNc1ccccc1CP(=O)(c1ccccc1)c1ccccc1O (configuration not stated)	DDE Tn6 FP inh 21 | Tn6 DDE ctr inactive | Tn6 DDE conf inactive
COC(=O)CC1(C(=O)OC)Nc2cc(Cl)c(Cl)cc2S(=O)(=O)N1O (configuration not stated)	DDE Tn7 FP inh 88, DDE Tn6 FP inh 124 (no result: DNA FID counter) | DDE Tn7 confirm 60 | DDE Tn7 FP ctr 58 | Tn6 DDE ctr 60 | Tn6 DDE conf 58
Cc1cc2nc3ccc(N(C)C)cc3nc2cc1N	DDE Tn6 FP inh 33 (no result: DNA FID counter) | Tn6 DDE ctr inactive | Tn6 DDE conf 65
Cc1ccccc1NC1=NS(=O)(=O)c2ccccc21	none
Cc1ccc(-c2nnc(SCC(=O)NNC(=S)Nc3ccccc3)n2C2CCCCC2)cc1	none (no result: DNA FID counter)
COc1cc(/C=C2/C(=O)CNC2=O)ccc1O	none
CCN(C(=O)CSc1ncccc1C(=O)OC(C)C)c1cccc(C)c1	none
COc1ccc(S(=O)(=O)N(CC(=O)NC(C)C)Cc2ccccc2)cc1	none
COc1cc(O)c(C(CCN2CCN(c3ccccc3)CC2)c2ccc(N(C)C)cc2)c(OC)c1 (configuration not stated)	none (no result: DNA FID counter)

Source: PubChem BioAssay (The Scripps Research Institute Molecular Screening Center)
